For one series, the target named is Cholinesterase (Equus caballus, UniProt P81908). In words: Inhibition of equine serum BChE using butyrylthiocholine iodide as substrate by spectrophotometer analysis. In short, it runs like this: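 Compound stocks were made in DMSO/ethanol (1:9) and diluted to final concentrations with 0.1 M potassium phosphate buffer, pH 8.0. IC50 values are mean ± SE of three independent experiments.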

The target of series [1] is T1, Acetylcholinesterase (Electrophorus electricus, UniProt O42275). In words: Inhibition of electric eel AChE using acetylthiocholine iodide as substrate by spectrophotometer analysis.
A short description of series [2]: Antioxidant activity assessed as ferric ion reducing activity using fe3+-TPTZ measured per gram of protein by FRAP assay. The class given is functional. The gist of the method: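 Reducing power measured against a FRAP reagent prepared by mixing acetate buffer (pH 3.6), 10 mM TPTZ in 40 mM HCl, and 20 mM ferric chloride hexahydrate. Test compounds act as reductants, converting the ferric tripyridyl triazine complex to the blue ferrous form, which is read colorimetrically. The method follows Benzie and Strain.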

Series [3] in a line: Neuroprotective activity in rat PC12 cells assessed as inhibition H2O2-induced reduction of cell viability at 5 uM after 24 hrs by MTT assay. The class given is functional, cell-based. To be noted: PC-12. In short, it runs like this:
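PC12 cells were differentiated in serum-free medium with NGF (50 ng/ml) for 5 days until neurite outgrowth appeared. Cells were preincubated with compound at 1, 5 or 10 for 3 h, then challenged with H2O2 (300). Viability is expressed relative to the H2O2-treated group.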
A general note: Tetrazolium assays rely on reduction of a dye to a coloured formazan, in cell work by metabolically active cells.

For series [4], the target named is T1, Acetylcholinesterase. Nature of the series: Inhibition of electric eel AChE using acetylthiocholine as substrate by Lineweavere-Burk plot. The gist of the method: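 Compound stocks were made in DMSO/ethanol (1:9) and diluted in 0.1 M potassium phosphate buffer, pH 8.0. Initial AChE velocity was measured at inhibitor levels of 0, 0.64, 1.27 and 2.55 across varied acetylthiocholine concentrations. Inhibition type was read from a Lineweaver–Burk plot, and Ki was calculated from a secondary plot.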

Series [5] in a line: Cytotoxicity against rat PC12 cells at 1 to 10 uM. The class given is cell-based. Conditions: pc-12, 10 µM.
The nature of series [6]: Neuroprotective activity in rat PC12 cells assessed as inhibition H2O2-induced reduction of cell viability at 1 to 10 uM after 24 hrs by MTT assay. The class given is functional, cell-based. To be noted: PC-12. In short, it runs like this:
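PC12 cells differentiated with NGF (50 ng/ml) in serum-free medium for 5 days, until neurite outgrowth was seen by microscopy. Cells were pre-incubated with compound at 1, 5 or 10 for 3 h, then exposed to H2O2 (300). Viability was expressed relative to the H2O2-only group. A reference compound was run at 5.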

The structures appear in SMILES notation. Calls of active or inactive are those of the source. The calls are words filed in the database; no cut-off is given here.

Sequence of Cholinesterase (P81908 whole entry): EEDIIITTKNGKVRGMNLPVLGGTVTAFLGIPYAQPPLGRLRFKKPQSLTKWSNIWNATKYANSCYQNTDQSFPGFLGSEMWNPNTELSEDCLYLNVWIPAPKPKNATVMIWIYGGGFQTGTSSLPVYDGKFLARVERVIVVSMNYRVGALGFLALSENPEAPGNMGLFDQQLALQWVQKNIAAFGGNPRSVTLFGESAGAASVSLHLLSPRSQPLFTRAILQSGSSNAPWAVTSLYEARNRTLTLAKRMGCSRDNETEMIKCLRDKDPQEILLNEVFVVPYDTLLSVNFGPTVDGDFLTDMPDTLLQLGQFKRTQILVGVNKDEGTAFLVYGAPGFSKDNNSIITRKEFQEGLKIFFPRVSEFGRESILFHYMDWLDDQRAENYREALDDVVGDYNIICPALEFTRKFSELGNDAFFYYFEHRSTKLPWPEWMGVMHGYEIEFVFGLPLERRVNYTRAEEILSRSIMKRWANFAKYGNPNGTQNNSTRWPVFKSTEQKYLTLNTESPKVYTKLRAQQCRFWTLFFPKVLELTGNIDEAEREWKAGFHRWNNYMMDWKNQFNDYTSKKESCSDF
T1 sequence (O42275 whole entry): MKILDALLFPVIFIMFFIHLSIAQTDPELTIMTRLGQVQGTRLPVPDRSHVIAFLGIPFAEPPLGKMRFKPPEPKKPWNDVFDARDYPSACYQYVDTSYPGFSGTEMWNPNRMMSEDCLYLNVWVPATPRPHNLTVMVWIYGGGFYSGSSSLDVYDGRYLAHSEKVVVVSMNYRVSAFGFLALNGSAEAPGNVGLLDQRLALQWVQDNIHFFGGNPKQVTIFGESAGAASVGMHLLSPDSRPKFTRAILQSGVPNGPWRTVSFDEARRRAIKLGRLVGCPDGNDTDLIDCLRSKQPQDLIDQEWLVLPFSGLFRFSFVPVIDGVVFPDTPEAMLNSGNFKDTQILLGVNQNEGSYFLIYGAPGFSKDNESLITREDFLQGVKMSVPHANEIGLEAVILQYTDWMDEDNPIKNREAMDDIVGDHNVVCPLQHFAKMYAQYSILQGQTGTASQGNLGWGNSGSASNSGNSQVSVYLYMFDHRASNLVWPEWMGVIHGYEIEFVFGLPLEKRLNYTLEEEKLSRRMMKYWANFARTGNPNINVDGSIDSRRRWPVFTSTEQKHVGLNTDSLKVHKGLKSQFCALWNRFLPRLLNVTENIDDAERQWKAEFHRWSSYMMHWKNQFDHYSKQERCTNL

As for `O=C(CCCOc1ccc2ccc(=O)oc2c1)N1CCN(c2ccccc2O)CC1`, the values for the IC50 against Cholinesterase and against Acetylcholinesterase [1] were 280 µM and 7 µM, respectively. For the same compound, in series [2], the Activity stood at 2.82 µmol.

As to `Cc1cc(=O)oc2cc(OCCCC(=O)N3CCN(c4ccc(Cl)c(Cl)c4)CC3)ccc12`, the IC50 – broadly, the concentration needed to halve the response being measured – is 250 µM at Cholinesterase and 4.38 µM on Acetylcholinesterase [1]. For the same compound, in series [2], the Activity was determined as 0.05 µmol.

As for `O=C(COc1ccc2ccc(=O)oc2c1)N1CCC(Cc2ccccc2)CC1`, the IC50 is 46 µM against Cholinesterase and 9.8 µM against Acetylcholinesterase [1]. The Activity in series [2] was 0.05 µmol.

For `COc1ccc(CCNC(=O)COc2ccc3ccc(=O)oc3c2)cc1OC`, the concentration for half-maximal inhibition (IC50) on Cholinesterase was 163 µM; against Acetylcholinesterase [1] it was 74 µM. For the same compound, the Activity in series [2] was 5.43 µmol.

Turning to `Cc1cc(=O)oc2cc(OCCCC(=O)N3CCN(c4ccc(F)cc4)CC3)ccc12`, the IC50 against Cholinesterase came to 24 µM; against Acetylcholinesterase [1], 41.6 µM. Besides, the Activity in series [2] came out at 0.08 µmol.

`O=C(CCCOc1ccc2ccc(=O)oc2c1)N1CCC(O)(c2ccc(Br)cc2)CC1`: the IC50 at Cholinesterase came out at 180 µM; at Acetylcholinesterase [1], 73 µM. For the same compound, the Activity in series [2] came to 0.03 µmol.

For `Cc1cc(=O)oc2cc(OCCCC(=O)N3CCC(O)(c4ccc(Br)cc4)CC3)ccc12`, the IC50 was 141 µM at Cholinesterase and 34.6 µM on Acetylcholinesterase [1]. Further, the Activity in series [2] worked out at 0.06 µmol.

Consider `O=c1c(O)c(-c2ccc(O)c(O)c2)oc2cc(O)cc(O)c12`, for which the result in series [3] was Active. In series [2], the Activity is 10.8 µmol.

For `O=C(COc1ccc2ccc(=O)oc2c1)NC1CCN(Cc2ccccc2)CC1`, the Ki (as a rule, the dissociation constant of the complex between target and ligand, obtained from inhibition or displacement) at Acetylcholinesterase [4] was 1.32 µM. Further, the IC50 at Cholinesterase was determined as 42 µM; against Acetylcholinesterase [1] it was 1.6 µM. The Activity result in series [5] is “Non-toxic”; in series [2], 0.06 µmol. The outcome in series [6] was Active.

Take `Cc1cc(=O)oc2cc(OCCCC(=O)N3CCN(c4ccccc4F)CC3)ccc12`: the half-inhibitory concentration (IC50) against Cholinesterase came to 29 µM; against Acetylcholinesterase [1], 16.4 µM. The Activity in series [2] amounted to 0.1 µmol.

`O=C(COc1ccc2ccc(=O)oc2c1)N1CCN(c2ccccc2)CC1`: the IC50 at Cholinesterase was 50 µM; at Acetylcholinesterase [1], 33 µM. Further, in series [2], the Activity was 1.94 µmol.

For `O=C(CCCOc1ccc2ccc(=O)oc2c1)N1CCN(c2ccc(F)cc2)CC1`, the IC50 against Cholinesterase is 75 µM; against Acetylcholinesterase [1], 50 µM. Moreover, the Activity in series [2] worked out at 1.37 µmol.

Regarding `O=C(COc1ccc2ccc(=O)oc2c1)N1CCN(c2ccc(Cl)c(Cl)c2)CC1`, the IC50 against Cholinesterase stood at 120 µM; at Acetylcholinesterase [1] it was 26.8 µM. Further, the Activity in series [2] was determined as 2.01 µmol.

Regarding `O=C(CCCOc1ccc2ccc(=O)oc2c1)N1CCN(c2ccc(Cl)c(Cl)c2)CC1`, the IC50 is 80 µM against Cholinesterase and 26 µM on Acetylcholinesterase [1]. In series [2], the Activity amounted to 0.78 µmol.

As to `O=C(COc1ccc2ccc(=O)oc2c1)N1CCN(c2ccccc2F)CC1`, the IC50 on Cholinesterase stood at 86 µM; against Acetylcholinesterase [1], 34.5 µM. Also, the Activity in series [2] was determined as 0.07 µmol.

As for `O=C1O[C@H]([C@@H](O)CO)C(O)=C1O`, in series [2], the Activity turned out to be 7.26 µmol.

Turning to `O=C(CCCOc1ccc2ccc(=O)oc2c1)N1CCN(c2ccccc2F)CC1`, the IC50 is 15 µM against Cholinesterase and 6.9 µM on Acetylcholinesterase [1]. The Activity in series [2] amounted to 0.15 µmol.

In the case of `Cc1cc(=O)oc2cc(OCCCC(=O)N3CCN(c4ccccc4)CC3)ccc12`, the figures for the IC50 against Cholinesterase and at Acetylcholinesterase [1] were 68 µM and 20.8 µM, respectively. For the same compound, the Activity in series [2] was 0.07 µmol.

For the compound `O=C(CCCOc1ccc2ccc(=O)oc2c1)N1CCN(c2ccccc2)CC1`, the figures for the concentration for half-maximal inhibition (IC50) against Cholinesterase and at Acetylcholinesterase [1] were 120 µM and 3.43 µM, respectively. Besides, in series [2], the Activity was determined as 1.13 µmol.

For the compound `Cc1cc(=O)oc2cc(OCCCC(=O)N3CCN(c4ccccc4O)CC3)ccc12`, the values for the IC50 against Cholinesterase and at Acetylcholinesterase [1] were 184 µM and 6.2 µM, respectively. In addition, the Activity in series [2] came to 2.01 µmol.

As to `O=C(CCCOc1ccc2ccc(=O)oc2c1)N1CCC(Cc2ccccc2)CC1`, the IC50 on Cholinesterase is 387 µM; on Acetylcholinesterase [1], 6.9 µM. Besides, in series [2], the Activity was 1.61 µmol.

(Values after ChEMBL document CHEMBL3286322, “Synthesis and anti-cholinesterase activity of new 7-hydroxycoumarin derivatives” (Eur J Med Chem, 2014).)
